The record followed here is ChEMBL document CHEMBL1138061, “A thienopyridazinone-based melanin-concentrating hormone receptor 1 antagonist with potent in vivo anorectic properties” (J Med Chem, 2006).

Data set [1] is described as follows: Half life in Sprague-Dawley rat at 10 mg/kg, po and 2.5 mg/kg, iv. Type of data set: ADME, organism-based. To be noted: in vivo. The essentials:
(§1)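 Rats dosed 10 mg kg-1 orally and 2.5 mg kg-1 iv. AUC and Cmax come from the oral dose. Brain levels were measured 1 h and 4 h after oral dosing and expressed as brain/plasma ratios at those times. Vd, clearance and t1/2 were derived from the same dosing.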

Data set [2] is described as follows: Brain to plasma ratio in Sprague-Dawley rat at 10 mg/kg, po and 2.5 mg/kg, iv after 1 hour. Type of data set: ADME, organism-based. The essentials:
as §1

Data set [3] in a line: Cmax in Sprague-Dawley rat plasma at 10 mg/kg, po. Details: dose 10 mg/kg, route oral. Type of data set: ADME, organism-based. Put shortly:
as §1

Data set [4] is described as follows: AUC in Sprague-Dawley rat at 10 mg/kg, po. Type of data set: ADME, organism-based. Set-up: dose 10 mg/kg, route oral. The following applies: plasma. Put shortly:
as §1

A short description of data set [5]: Volume of distribution in Sprague-Dawley rat at 10 mg/kg, po and 2.5 mg/kg, iv. Type of data set: ADME, organism-based. To be noted: in vivo, read-out: Vdss. The essentials:
as §1

Data set [6] in a line: Brain concentration in Sprague-Dawley rat at 10 mg/kg, po after 1 hour. Type of data set: ADME, organism-based. Set-up: dose 10 mg/kg, route oral. To be noted: read-out: Drug uptake. Put shortly: as §1
Data set [7] can be described thus: Clearance in Sprague-Dawley rat at 10 mg/kg, po and 2.5 mg/kg, iv. Type of data set: ADME, organism-based. The following applies: in vivo.
Data set [8] deals with T1, Melanin-concentrating hormone receptor 1 (Rattus norvegicus, UniProt P97639). Description: Binding affinity to chimeric rat/human MCH1R stably expressed in HEK293 cells. In kind it is cell-based. Put shortly: (§2)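 Each value is the average of at least two replicate determinations.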
T1 sequence (P97639 whole entry, looked up): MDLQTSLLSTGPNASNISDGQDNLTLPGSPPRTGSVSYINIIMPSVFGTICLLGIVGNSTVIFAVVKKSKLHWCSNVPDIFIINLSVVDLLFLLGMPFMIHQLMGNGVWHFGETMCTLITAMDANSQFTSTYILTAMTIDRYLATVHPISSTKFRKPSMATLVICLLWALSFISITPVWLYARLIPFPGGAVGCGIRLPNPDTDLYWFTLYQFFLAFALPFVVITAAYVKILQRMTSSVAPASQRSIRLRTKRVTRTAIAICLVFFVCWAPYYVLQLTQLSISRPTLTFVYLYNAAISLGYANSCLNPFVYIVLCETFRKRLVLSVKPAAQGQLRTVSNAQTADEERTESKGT
The target of data set [9] is T1, Melanin-concentrating hormone receptor 1. Description: Activity at chimeric rat/human MCH1R by accumulation of GTPgammaS. Put shortly: as §2
Data set [10] can be described thus: Brain to plasma ratio in Sprague-Dawley rat at 10 mg/kg, po and 2.5 mg/kg, iv after 4 hours. In kind it is ADME, organism-based. Put shortly: as §1
Data set [11] in a line: Intrinsic clearance in human liver microsomes. Type of data set: ADME, Microsome. Put shortly: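 Intrinsic human clearance was determined in human liver microsomes. Standard error is estimated below 10%, based on a reference compound run as a standard.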
Data set [12] in a line: Bioavailability in Sprague-Dawley rat at 10 mg/kg, po and 2.5 mg/kg, iv. In kind it is ADME, organism-based. To be noted: in vivo.
Data set [13] in a line: Brain concentration in Sprague-Dawley rat at 10 mg/kg, po after 4 hours. Type of data set: ADME, organism-based. Details: dose 10 mg/kg, route oral. To be noted: read-out: Drug uptake. The essentials:
as §1

For data set [14], the target named is T2, Voltage-gated inwardly rectifying potassium channel KCNH2 (Homo sapiens, UniProt Q12809). Description: Displacement of [3H]dofetilide from human ERG channel.
T2 sequence (Q12809 whole entry): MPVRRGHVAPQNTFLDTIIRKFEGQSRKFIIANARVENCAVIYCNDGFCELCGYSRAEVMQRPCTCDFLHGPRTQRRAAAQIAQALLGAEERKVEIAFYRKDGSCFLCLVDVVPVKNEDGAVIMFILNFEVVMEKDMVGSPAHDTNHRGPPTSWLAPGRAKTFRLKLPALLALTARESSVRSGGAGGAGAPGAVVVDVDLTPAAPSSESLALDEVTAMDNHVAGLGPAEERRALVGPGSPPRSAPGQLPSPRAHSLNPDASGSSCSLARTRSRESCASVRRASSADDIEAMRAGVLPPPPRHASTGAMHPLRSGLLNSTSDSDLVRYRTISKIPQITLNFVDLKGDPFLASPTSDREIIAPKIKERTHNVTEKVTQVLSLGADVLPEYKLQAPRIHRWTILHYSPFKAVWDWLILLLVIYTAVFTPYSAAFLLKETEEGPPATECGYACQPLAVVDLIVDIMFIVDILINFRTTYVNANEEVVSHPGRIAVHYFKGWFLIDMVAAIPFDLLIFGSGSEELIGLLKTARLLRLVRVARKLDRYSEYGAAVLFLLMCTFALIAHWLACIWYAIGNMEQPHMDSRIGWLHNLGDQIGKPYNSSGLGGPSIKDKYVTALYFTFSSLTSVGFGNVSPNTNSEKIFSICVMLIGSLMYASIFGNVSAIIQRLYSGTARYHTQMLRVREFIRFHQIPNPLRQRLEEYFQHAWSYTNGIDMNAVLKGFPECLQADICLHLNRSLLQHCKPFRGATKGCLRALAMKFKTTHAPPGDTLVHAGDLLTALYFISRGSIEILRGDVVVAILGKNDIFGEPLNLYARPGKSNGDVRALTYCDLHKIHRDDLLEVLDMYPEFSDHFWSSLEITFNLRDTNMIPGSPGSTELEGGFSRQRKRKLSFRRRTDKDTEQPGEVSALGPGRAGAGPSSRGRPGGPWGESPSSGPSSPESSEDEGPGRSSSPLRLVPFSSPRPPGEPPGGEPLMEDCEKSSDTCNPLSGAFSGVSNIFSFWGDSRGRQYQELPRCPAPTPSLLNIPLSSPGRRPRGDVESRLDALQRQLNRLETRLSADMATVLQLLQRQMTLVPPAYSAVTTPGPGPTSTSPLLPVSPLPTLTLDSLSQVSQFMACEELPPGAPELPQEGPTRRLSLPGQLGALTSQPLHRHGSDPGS
The nature of data set [15]: Selectivity for MCH1R over muscarinic M3R.
In data set [16] the target is T2, Voltage-gated inwardly rectifying potassium channel KCNH2. Description: Affinity for human ERG channel by patch clamp assay. Type of data set: functional.
Data set [17] can be described thus: Plasma concentration in Sprague-Dawley rats at 1 mg/kg after 14 days. To be noted: rat. Set-up: dose 1 mg/kg. In kind it is ADME, organism-based.
Data set [18] is described as follows: Plasma concentration in Sprague-Dawley rats at 1 mg/kg after 1 day. In kind it is ADME, organism-based. Set-up: dose 1 mg/kg. To be noted: rat.
The target of data set [19] is CYP3A4 (Homo sapiens, UniProt P08684). Put plainly: Inhibition of cytochrome P450 3A4 at 5 uM. In kind it is ADME. The following applies: read-out: Activity.
Sequence of CYP3A4 (P08684 whole entry): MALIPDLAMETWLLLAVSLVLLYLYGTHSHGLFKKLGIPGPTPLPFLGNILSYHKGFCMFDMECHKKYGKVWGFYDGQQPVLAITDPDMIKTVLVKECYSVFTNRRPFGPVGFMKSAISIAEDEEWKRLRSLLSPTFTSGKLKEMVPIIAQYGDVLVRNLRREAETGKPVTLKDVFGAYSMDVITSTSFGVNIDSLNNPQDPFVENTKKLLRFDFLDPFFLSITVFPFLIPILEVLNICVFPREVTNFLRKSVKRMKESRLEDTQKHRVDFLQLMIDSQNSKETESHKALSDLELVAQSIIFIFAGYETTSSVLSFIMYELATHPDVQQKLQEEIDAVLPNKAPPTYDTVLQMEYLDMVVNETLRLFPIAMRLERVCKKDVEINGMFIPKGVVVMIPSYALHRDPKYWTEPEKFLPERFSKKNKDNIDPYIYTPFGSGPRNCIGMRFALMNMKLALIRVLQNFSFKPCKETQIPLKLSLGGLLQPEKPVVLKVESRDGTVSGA
Data set [20] has as its target Muscarinic acetylcholine receptor M3 (Homo sapiens, UniProt P20309). Put plainly: Binding affinity to muscarinic M3R.
Data set [21] has as its target T3, Muscarinic acetylcholine receptor M1 (Homo sapiens, UniProt P11229).
T3 sequence (P11229 whole entry): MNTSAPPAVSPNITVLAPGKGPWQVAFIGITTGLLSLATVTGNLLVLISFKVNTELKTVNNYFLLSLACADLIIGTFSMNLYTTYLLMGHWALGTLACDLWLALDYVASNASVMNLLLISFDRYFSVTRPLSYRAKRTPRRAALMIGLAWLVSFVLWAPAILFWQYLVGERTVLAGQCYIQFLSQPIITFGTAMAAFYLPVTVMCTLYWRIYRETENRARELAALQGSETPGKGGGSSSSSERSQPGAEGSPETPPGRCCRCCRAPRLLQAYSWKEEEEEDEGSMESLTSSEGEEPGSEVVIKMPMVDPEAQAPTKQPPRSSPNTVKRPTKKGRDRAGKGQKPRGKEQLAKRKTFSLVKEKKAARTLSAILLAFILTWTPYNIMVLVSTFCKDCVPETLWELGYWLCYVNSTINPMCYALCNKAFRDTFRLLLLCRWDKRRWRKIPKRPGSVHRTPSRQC
Put plainly: Binding affinity to muscarinic M1R.

In data set [22] the target is CYP2D6 (Homo sapiens, UniProt P10635). Put plainly: Inhibition of cytochrome P450 2D6 at 5 uM. Type of data set: ADME. The following applies: read-out: Activity.
Sequence of CYP2D6 (P10635 whole entry): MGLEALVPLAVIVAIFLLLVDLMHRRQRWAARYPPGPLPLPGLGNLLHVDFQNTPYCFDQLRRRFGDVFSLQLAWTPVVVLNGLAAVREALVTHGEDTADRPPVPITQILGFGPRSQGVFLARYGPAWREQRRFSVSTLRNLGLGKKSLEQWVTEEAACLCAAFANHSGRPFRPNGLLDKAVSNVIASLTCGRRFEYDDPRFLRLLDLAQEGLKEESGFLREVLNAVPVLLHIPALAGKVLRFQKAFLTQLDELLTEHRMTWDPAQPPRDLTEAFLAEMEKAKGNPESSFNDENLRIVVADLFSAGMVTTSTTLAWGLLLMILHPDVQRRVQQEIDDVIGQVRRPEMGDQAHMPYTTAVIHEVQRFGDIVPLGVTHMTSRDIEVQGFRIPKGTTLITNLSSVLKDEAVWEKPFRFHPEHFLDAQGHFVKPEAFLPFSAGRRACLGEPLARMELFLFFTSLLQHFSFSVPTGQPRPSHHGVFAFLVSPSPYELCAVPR
The target in data set [23] is Melanin-concentrating hormone receptor 1 (Rattus norvegicus) (UniProt P97639). Put plainly: Inhibition of chimeric rat/human MCH1R at 10 uM. Put shortly:
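Single-concentration test at 10 µM, reported as percent inhibition of MCH1R; values averaged from at least two replicates.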

Sequence of Melanin-concentrating hormone receptor 1 (Rattus norvegicus) (P97639 whole entry): as the sequence (P97639 whole entry, looked up) above
Sequence of Muscarinic acetylcholine receptor M3 (P20309 whole entry): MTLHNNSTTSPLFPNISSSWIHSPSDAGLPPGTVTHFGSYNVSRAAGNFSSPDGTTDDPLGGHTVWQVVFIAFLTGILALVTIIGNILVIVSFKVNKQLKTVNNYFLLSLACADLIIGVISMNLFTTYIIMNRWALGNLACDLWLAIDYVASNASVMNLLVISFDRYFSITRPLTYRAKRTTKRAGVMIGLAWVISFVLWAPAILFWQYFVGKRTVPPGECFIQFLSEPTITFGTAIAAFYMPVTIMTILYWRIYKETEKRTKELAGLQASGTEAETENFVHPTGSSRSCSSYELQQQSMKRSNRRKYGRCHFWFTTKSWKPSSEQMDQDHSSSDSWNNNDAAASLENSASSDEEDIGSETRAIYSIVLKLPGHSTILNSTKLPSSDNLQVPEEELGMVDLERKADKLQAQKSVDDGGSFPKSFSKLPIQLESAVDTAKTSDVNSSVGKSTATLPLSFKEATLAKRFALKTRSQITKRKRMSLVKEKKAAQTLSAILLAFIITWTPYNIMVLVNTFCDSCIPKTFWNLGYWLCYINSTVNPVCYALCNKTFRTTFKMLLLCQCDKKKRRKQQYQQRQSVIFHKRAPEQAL

For the compound `CN[C@H]1CCN(c2ccc(-n3ncc4cc(-c5ccc(Cl)cc5)ccc4c3=O)cn2)C1`, the half-life in [1] was 9.4 h. Also, in data set [2], the partition ratio (Kp) at 1 h was 7.8. Also, the Cmax in [3] is 140 ng/mL. The exposure (AUC) in data set [4] turned out to be 2200 ng·h/mL. For the same compound, in data set [5], the Vd turned out to be 14 L/kg. Further, the concentration at 1 h in data set [6] stood at 94 ng/g. In [7], this compound came in with a clearance of 17 mL/min/kg. In addition, in data set [8], the affinity corresponds to a Ki of 1.2 nM. The compound further registered an IC50 in data set [9] of 8.5 nM. Moreover, the Kp at 4 h in data set [10] turned out to be 23. Besides, the CLint scaled in data set [11] was found to be 8.9 mL/min/kg. In addition, in data set [12], the bioavailability stood at 22%. The concentration at 4 h in [13] amounted to 1700 ng/g.
Regarding `CNC1CCN(c2ccc(NC(=O)c3ccc(-c4ccccc4)cc3)cn2)C1` (stereo not given), the affinity in data set [14] corresponds to a Ki of 200 nM.
On to `CN[C@@H]1CCN(c2ccc(-n3ncc4cc(-c5ccc(C(F)(F)F)cc5)sc4c3=O)cn2)C1`, for which, in data set [1], the half-life is 11 h. Further, the partition ratio (Kp) at 1 h in [2] stood at 1.4. For the same compound, the Selectivity ratio in data set [15] is 50. In addition, the half-maximal inhibitory concentration (IC50) in data set [16] worked out at 1800 nM; in [9], 7.7 nM. Besides, the maximum concentration (Cmax) in data set [3] came out at 500 ng/mL. In addition, in data set [17], the concentration at 336 h worked out at 790 nM. The compound also displayed an exposure (AUC) in [4] of 8400 ng·h/mL. This compound gave a concentration at 24 h in data set [18] of 280 nM. In data set [5], the Vd was determined as 4.1 L/kg. The inhibition at 5 µM in data set [19] and in data set [22] was less than 10% throughout. Besides, the concentration at 1 h in [6] is 190 ng/g. Moreover, the Ki in data set [20] came to 160 nM; in data set [21], 260 nM; in data set [8], 3.3 nM. Further, the clearance in [7] turned out to be 4.3 mL/min/kg. For the same compound, the Kp at 4 h in [10] was 3.1. In addition, the intrinsic clearance (CLint scaled) in data set [11] is 8.5 mL/min/kg. Besides, the bioavailability in [12] was found to be 24%. The concentration at 4 h in data set [13] was determined as 1200 ng/g.
For the compound `CN[C@H]1CCN(c2ccc(-n3ncc4cc(-c5ccc(OC)cc5C)ccc4c3=O)cn2)C1`, in [8], the Ki amounted to 11 nM. In data set [11], the CLint scaled came to 8.8 mL/min/kg.
The compound `O=c1c2ccc(-c3ccc(Cl)cc3)cc2cnn1-c1ccc(N2CC[C@H](N3CCCC3)C2)nc1` returned an inhibition constant (Ki) in [8] of 1.6 nM. In data set [11], this compound yielded a CLint scaled of 16 mL/min/kg.
`CN[C@H]1CCN(c2ccc(-n3ncc4cc(-c5ccc(C(F)(F)F)cc5)sc4c3=O)cn2)C1` had a Ki in data set [8] of 3.1 nM.
For `CN[C@H]1CCN(c2ccc(-n3ncc4cc(-c5ccc(F)cc5)sc4c3=O)cn2)C1`, the affinity in data set [8], expressed as Ki, was 2 nM. Moreover, the CLint scaled in data set [11] came out at 12 mL/min/kg.
In the case of `CCc1ccc(-c2cc3cnn(-c4ccc(N5CC[C@@H](NC)C5)nc4)c(=O)c3s2)cc1`, in [8], the affinity, expressed as Ki, was 2.6 nM. For the same compound, the CLint scaled in data set [11] stood at 155 mL/min/kg.
The corresponding values for `CN(C)[C@H]1CCN(c2ccc(-n3ncc4cc(-c5ccc(C(F)(F)F)cc5)sc4c3=O)cn2)C1` are 4.4 nM and 18 mL/min/kg.
The matching figures for `CN[C@@H]1CCN(c2ccc(-n3ncc4cc(-c5ccc(Cl)cc5)sc4c3=O)cn2)C1`: 1.9 nM and 8.4 mL/min/kg.
The corresponding values for `CN[C@@H]1CCN(c2ccc(-n3ncc4cc(-c5ccc(F)cc5)sc4c3=O)cn2)C1` are 2.5 nM and 8.2 mL/min/kg.
On to `CN(C)[C@H]1CCN(c2ccc(-n3ncc4cc(-c5ccc(C(F)(F)F)cc5)n(C)c4c3=O)cn2)C1`, for which, in [8], the Ki amounted to 14 nM. Moreover, the CLint scaled in data set [11] worked out at 48 mL/min/kg.
The matching figures for `CN[C@@H]1CCN(c2ccc(-n3ncc4cc(-c5ccc(C(F)(F)F)cc5)ccc4c3=O)cn2)C1`: 10 nM and 6 mL/min/kg.
In data set [8], `CN[C@H]1CCN(c2ccc(-n3ncc4cc(-c5ccc(C(F)(F)F)cc5)ccc4c3=O)cn2)C1` gave a Ki of 8.4 nM. For the same compound, the intrinsic clearance (CLint scaled) in [11] was 26 mL/min/kg.
`CCN[C@H]1CCN(c2ccc(-n3ncc4cc(-c5ccc(Cl)cc5)ccc4c3=O)cn2)C1` had a Ki in data set [8] of 1.9 nM. Also, the intrinsic metabolic clearance (CLint scaled) in data set [11] amounted to 9.2 mL/min/kg.
The corresponding values for `CN(C)[C@H]1CCN(c2ccc(-n3ncc4cc(-c5ccc(C(F)(F)F)cc5)oc4c3=O)cn2)C1` are 21 nM and 28 mL/min/kg.
The matching figures for `CN[C@@H]1CCN(c2ccc(-n3ncc4cc(-c5ccc(OC)cc5)sc4c3=O)cn2)C1`: 1.3 nM and 720 mL/min/kg.
The matching figures for `CN[C@@H]1CCN(c2ccc(-n3ncc4cc(-c5ccc(Cl)cc5)ccc4c3=O)cn2)C1`: 1.5 nM and 12 mL/min/kg.
In data set [8], `CN(C)[C@@H]1CCN(c2ccc(-n3ncc4cc(-c5ccc(Cl)cc5)ccc4c3=O)cn2)C1` returned an inhibition constant Ki of 1.1 nM. The compound further displayed a CLint scaled in data set [11] of 21 mL/min/kg.
For the compound `CN(C)[C@H]1CCN(c2ccc(-n3ncc4cc(-c5ccc(Cl)cc5)ccc4c3=O)cn2)C1`, affinity in data set [8] was put at a Ki of 1.1 nM. This compound had an intrinsic metabolic clearance (CLint scaled) in [11] of 12 mL/min/kg.
For `CN(C)[C@H]1CCN(c2ccc(-n3ncc4cc(-c5ccc(C(F)(F)F)cc5)[se]c4c3=O)cn2)C1`, in data set [23], the inhibition came to 28%. In addition, the CLint scaled in data set [11] was 27 mL/min/kg.
